In the library only some 6.4% were active in any assay of this set; here they are far more common.
Fibroblast inh = antiproliferative effect on LL 47 fibroblasts – human, LL 47 cells, CellTiter-Glo luminescence, primary screen. LL 47 human lung fibroblast viability, ATP luminescence; stronger effect = lower value. viability, % at 10 µM. 1.1% of 85,000 active. AID 719, 2007;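 active = viability at or below 50% in the single dose screen; inactive = viability above 50%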;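 also: compound exposure lasted 72 h before the ATP readout; 100% = median luminescence of untreated cell-only wells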
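Signal: luminescent ATP detection, CellTiter-Glo; assay system: LL 47 human lung fibroblasts; input: 1,150 cells/well; incubation: overnight cell rest, 72 h compound treatment at 37 °C; measure: % viability versus median cells-only luminescence; medium: IMEM growth medium with 15% fetal bovine serum; dosing: compound addition at 0.1% DMSO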
Ecoli WT expand = growth inhibitors of wild-type E. coli, primary screen, strain BW25113, expanded library, OD600 | growth inhibition, % at 100 µM | OD600 absorbance | 0.15% of 98,000 active;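 active = growth inhibition above about 50% at one test dose, limit read from the data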;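 also: growth measured after 20 h incubation at 37 °C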
H69AR inhibit = proliferation blockers of H69AR lung cancer cells, primary screen, cell-based, human, 86K library; H69AR lung tumor viability, ATP luminescence, 72 h; stronger effect = lower value; viability, % at 10 µM; 6% of 85,000 active; AID 598, 2007;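 active = viability at or below 40%; inactive = viability above 40%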;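 also: multidrug resistant small cell line overexpressing MRP-1 efflux transporter; 100% = mean luminescence of untreated control wells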
HUVEC prolif 384 = inhibitors of HUVEC proliferation, primary screen, cell-based, 384-well; CellTiter-Glo luminescence, 72 h; stronger effect = lower value; viability, % at 10 µM (by protocol); 1.1% of 86,000 active;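 active = viability at or below 30%; inactive = viability above 30%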;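 also: 100% = median luminescence of DMSO-only cell control wells on each plate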
tolC growth inh = growth inhibitors of E. coli tolC mutant, primary screen, strain BW25113 ΔtolC::kan, 384-well. OD615. AID 573, 2007. growth inhibition, % at 10 µM (by protocol). 2.2% of 65,000 active;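 active = growth inhibition at or above a cutoff equal to the mean over every tested compound plus 3 SD, cut at about 60% in these data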;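 also: growth measured after 20 h incubation at 37 °C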
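Assay system: tolC-deleted E. coli BW25113. Medium: kanamycin-containing LB broth (50 µg/mL). Dosing: 10 µM final, single dose. Timing: bacterial growth with compound for 20 h at 37 °C. Detection: A615 absorbance measurement. Read-out basis: growth inhibition in percent.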
Jurkat viability = cytotoxicity toward Jurkat T cells, primary screen, cytotoxicity control, cell-based, Jurkat E6.1, 60K MLSMR library; Jurkat E6.1 viability, ATP luminescence, 48 h; inhibition, % at 4 µM; 1.2% of 56,000 active;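 active = inhibition above the mean inhibition of all tested compounds plus 3 SD, cut at about 28% in these data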
* hit, by the source's call; x = not tested or not shown.

SMILES	Fibroblast inh	Ecoli WT expand	H69AR inhibit	HUVEC prolif 384	tolC growth inh	Jurkat viability
CC(C)=C(C#N)c1nc2ccccc2s1	x	2	x	x	1	-6
Cc1ccc(S(=O)(=O)Nc2nc3ccccc3nc2NCc2ccco2)cc1C	95	-11	84	99	46	6
O=C1CCCC2=C1C(c1ccco1)Nc1ccc(C(=O)c3ccccc3)cc1N2 (centres undefined)	84	13	13*	68	35	29
Cc1ccc(C)c(N(CC(=O)NC2CCCC2)C(=O)c2cc3cc4cccc(C)c4nc3s2)c1	x	-11	x	x	x	x
COc1ccc(C2c3c(ncn(CCN4CCOCC4)c3=N)Oc3ccc4ccccc4c32)cc1 (centres undefined)	71	15	1.3*	29*	x	x
COc1ccc(C2=NOC(C(=O)NCc3ccco3)C2)cc1 (centres undefined)	81	4	25*	57	x	x
CCn1c(CNc2cccc(Cl)c2)nnc1SCC(=O)OC1CCCCC1	94	-10	102	88	60*	0
CCSc1nnc(NC(=O)c2cnccn2)s1	x	x	49	97	-2	-1
O=C(OCc1ccccc1)C1=[N+]([O-])OC(C(=O)OCc2ccccc2)C1c1c[nH]c2ccccc12 (centres undefined)	88	-5	5.6*	81	x	x
COc1ccc(C(=O)N2CCN(c3c(C)cccc3C)CC2)cc1OC	89	7	86	82	13	-2
CC(C)(C)n1nnnc1C(c1cccs1)N1CCCc2ccccc21 (centres undefined)	96	-3	100	109	82*	1
COc1ccccc1N1CCN(c2nc(C)nc3c2oc2ccccc23)CC1	53	-3	41	43	97*	77*
CCOc1ccc2nc(NC(=O)c3ccoc3C)sc2c1	35*	-14	20*	42	3	42*
COc1cc(-c2nc(-c3ccc(NC(=O)c4ccc5c(c4)OCO5)cc3)no2)cc(OC)c1OC	73	-7	13*	28*	13	5
CCOc1ccc2nc(NC(=O)Cn3cnc4c3c(=O)n(C)c(=O)n4C)sc2c1	104	-9	91	97	28	-3
Cc1c(Cl)cccc1-n1c(SCC(=O)NCc2ccccc2Cl)nnc1-c1ccncc1	94	-4	21*	86	x	x
Cc1ccc(Nc2nc(N)nc(CSc3nccn3C)n2)cc1	104	8	82	91	0	-3
Cc1cc(NC(=O)CSc2nc3c(sc4ccccc43)c(=O)n2CCCN2CCOCC2)n[nH]1	39*	-8	33*	85	x	x
COc1ccc(-n2cnc3cc(NCc4cccs4)ccc32)cc1	93	-12	83	104	98*	0
CN1CC=C2C(C#N)=C(N)C(C#N)(C#N)[C@H](c3cccs3)[C@H]2C1	85	x	35*	91	x	x
CCn1c(NC(=O)c2cccs2)nc2ccccc21	65	3	33*	79	28	-4
Cc1c(-n2cc(C(=O)c3cc(Br)ccc3O)cc(C#N)c2=O)c(=O)n(-c2ccccc2)n1C	x	-1	x	x	x	x
c1cc2c3c(cccc3c1)NC1(CCCCCC1)N2	83	2	51	5.5*	27	0
CCOc1cc(C(c2c(C)[nH][nH]c2=O)c2c(C)[nH][nH]c2=O)ccc1OS(=O)(=O)c1ccc(C)cc1	99	-8	98	96	x	x
COc1ccc(C)cc1NC(=O)c1cc2cc3ccc(C)cc3nc2o1	x	0	105	112	-15	3
SMILES	Fibroblast inh	Ecoli WT expand	H69AR inhibit	HUVEC prolif 384	tolC growth inh	Jurkat viability
Cc1cccc(N(C)c2cc(C)nc3nc(C)nn23)c1	95	-17	23*	102	-2	9
Cc1cc(C)n(-c2ccc(C(=O)Nc3nc4ccccc4s3)cc2)n1	102	-3	15*	60	5	4
Cc1ccccc1NS(=O)(=O)c1cc(S(C)(=O)=O)ccc1Cl	105	-1	98	52	-9	-2
c1cncc(-c2nc(-c3cccs3)cs2)c1	92	5	75	84	6	x
Cc1cccc(N(C(=O)c2sc(C)nc2C)C(C(=O)NCc2ccco2)c2ccccc2)c1 (centres undefined)	x	-7	x	x	x	x
COc1ccc(NC(=S)N2CCC(c3nc4ccc(Cl)cc4[nH]3)CC2)c(OC)c1	x	4	x	x	x	x
CCN(CC)c1ccc(/C=C(/C#N)c2nc3ccccc3[nH]2)c(OC(C)C)c1	x	-28	x	x	x	x
COC(=O)c1ccc2c(=O)n(CCCCCC(=O)NCc3ccc4c(c3)OCO4)c(=O)[nH]c2c1	94	-7	87	98	x	x
Cn1c(=O)cc(OCC(=O)N2CCCc3ccccc32)c2ccccc21	97	1	84	89	5	1
COc1ccc(OC)c(C(=O)COC(=O)c2cc(C)oc2C)c1	100	-4	104	89	61*	0
O=C(CN1CCCC1)Nc1ccc(NC(=O)Nc2ccccc2)cc1	121	7	99	95	-12	-15
CCN(CC)c1ccc2cc(-c3nnc(-c4ccccc4)o3)c(=O)oc2c1	72	x	22*	57	x	x
O=C1CC(c2ccsc2)c2cc3c(cc2N1)OCCO3 (centres undefined)	92	-4	27*	92	10	4
Cc1ccc(Cl)cc1N1CCN(CC(=O)Nc2ccc(CN3CCCCC3)cc2)CC1	28*	x	2.9*	8.2*	x	x
O=C(Nc1nc(-c2ccc(Cl)s2)cs1)c1cccs1	90	-24	34*	69	12	-3
Cc1cc(C)c(C)c(S(=O)(=O)NCc2ccc(C(=O)N3CCCCC3)cc2)c1C	99	x	33*	95	x	x
Cc1c(NC(=O)c2ccccc2NS(=O)(=O)c2ccc(Br)cc2)c(=O)n(-c2ccccc2)n1C	92	0	87	76	x	x
Cc1cccc(N=C2Sc3nc4c(C)c(C)ccc4cc3CN2CCN2CCOCC2)c1	x	-1	x	x	x	x
CC(C)n1c(-c2ccccc2F)n[nH]c1=S	106	5	94	104	x	x
C=CCSc1nc2c(c(=N)n1CC=C)C1CCCC1S2 (centres undefined)	97	6	63	108	96*	1
COc1cc(/C=C2/SC(=NCc3ccccc3)N(Cc3ccccc3)C2=O)ccc1O	x	-18	x	x	x	x
CC(SCc1ccccc1)C(=O)NC1CCCC1 (centres undefined)	103	-3	97	108	8	-3
Cc1ccc(S(=O)(=O)NCc2ccncc2)cc1	99	4	106	104	-11	76*
CCOC(=O)C1CCN(c2nc(-c3ccccc3)nc3c2oc2ccccc23)CC1	97	-19	63	85	-9	4
COc1ccc(NC(=O)c2cnn3c(C(F)(F)F)cc(-c4ccco4)nc23)cc1OC	102	-10	88	71	18	-3
CCC(C)(C)C1CCc2c(sc(NC(=O)c3ccoc3C)c2C(N)=O)C1 (centres undefined)	89	-1	14*	63	x	x
COc1ccc(-c2n[nH]c(C)c2-c2ccc(Cl)cc2)c(O)c1	66	26	48	30	x	x
Cc1cccc(-n2c(Cc3cc(=O)[nH]c(=O)[nH]3)nnc2SCC(=O)NCC2CCCO2)c1 (centres undefined)	94	3	93	93	-13	-2
CC(C)c1cc(NCC2CCCO2)n2c(nc3ccccc32)c1C#N (centres undefined)	95	4	9.7*	80	x	x
Oc1c(CN2CCN(c3ccccn3)CC2)cc(Cl)c2cccnc12	34*	54*	0.1*	60	98*	45*
